Assay results taken from ChEMBL document CHEMBL4513216, “Probing the Open Global Health Chemical Diversity Library for Multistage-Active Starting Points for Next-Generation Antimalarials” (ACS Infect Dis, 2020).

Assay: Toxicity liver stage against HepG2, at 10uM
Assay type: cell-based
Parameters: test concentration 10 uM, cell line HepG2-A16-CD81EGFP
Settings: human, HepG2-A16-CD81EGFP cells; read-out: INHIBITION
In short: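 Uninfected HepG2-A16-CD81EGFP cells, 3 × 10^3 per well, 1536-well, plated on prespotted compound at 10 μM final, parasite-free screening media added to match infected plates; puromycin 10 μM positive, DMSO 0.5% negative; run in parallel with 48 h PbLuc assay at 37 °C, 5% CO2; viability by CellTiter-Glo luminescence, normalized to controls.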

Compound | cytotoxicity at 10 µM [%]
Cc1ccc(N2C(=O)N[C@@H]3CCN(C(=O)C4CC4)[C@@H]3C2=O)cc1 | 3.85
Cc1occc(=O)c1OCc1noc(C(=O)NCC2CC2)n1 | -2.51
CCS(=O)(=O)N1CCN(CC(F)(F)F)CC1 | -1.99
COC1(CNC(=O)NCCOc2ccccc2)CCSC1 (stereo not drawn) | -0.572
CCN1C(=O)CC[C@@H]2[C@H]1CCN2S(=O)(=O)c1cccs1 | 0.169
CCOCC(=O)N1CCCC2(CCN(c3ccccc3)C2=O)C1 (stereo not drawn) | 2.02
CCCNC(=O)c1cc(-c2ccn(C(C)C)n2)n2ccccc12 | 1.92
CN(C)CC(=O)N1Cc2cc(N(C)C)ccc2C1c1cnco1 (stereo not drawn) | -0.757
CNC(=O)[C@@H]1COC[C@H]2CN(C(=O)c3cccc(OC)c3)C[C@H]21 | 12.2
CN1C(=O)CCC12CCCN(C(=O)c1ccoc1)C2 (stereo not drawn) | 2.65
Cc1noc(C2(NC(=O)c3cccnc3O)CCCCC2)n1 | -9.83
COCC1CN(C(=O)c2cccn2C)Cc2ncnn2C1 (stereo not drawn) | -8.97
CCCn1nnc(NCc2ccc(-c3ccc(Br)cc3)o2)n1 | -4.11
O=C1CNc2ncnc(Nc3cnn(Cc4ccccc4F)c3)c2N1 | 2.27
Cc1nc(NCc2cccnc2)cc(C2COCCN2)n1 (stereo not drawn) | 3.78
Cc1cc(C(F)(F)F)nc(C2COCCN2S(C)(=O)=O)n1 (stereo not drawn) | -2.6
Cn1ncc2ccc(C3CCCN(Cc4ccsc4)C3)nc21 (stereo not drawn) | 8.61
Cc1nc(CCC(=O)NC2CCC2)cc(C2CCNCC2)n1 | -5.15
COc1ccc(-c2nc(CCNCc3ccncc3)co2)cc1 | -6.11
N#Cc1cccc(S(=O)(=O)NC(=O)C2CC(c3ccccc3)=NO2)c1 (stereo not drawn) | 1.85
CCOc1ccc(CNC2CCCN(c3cccnn3)C2)cc1OC (stereo not drawn) | -3.92

Compound | cytotoxicity at 10 µM [%]
Cc1nc(CCCNC(=O)c2c(F)cc(F)cc2F)n[nH]1 | -4.31
CC(NC(=O)N1CCCC1)c1ccc(S(N)(=O)=O)cc1 (stereo not drawn) | -8.2
CN(C)C(=O)COc1ccccc1CNC1CCc2ncnn2C1 (stereo not drawn) | 5.38
COCC(=O)NS(=O)(=O)c1ccc(F)c(F)c1 | -6.49
CS(=O)(=O)CCC(=O)NC(c1ccc(F)cc1)C(F)(F)F (stereo not drawn) | -4.44
O=C(NC1CC1)C1CCN(Cn2nc(-c3ccccc3)oc2=O)CC1 | 15
NC(=O)c1cc(NC(=O)N2CCOCC2)ccc1F | -48.8
CCOC(C)c1noc(CN2CCN(Cc3ccno3)CC2)n1 (stereo not drawn) | 7.24
Cc1nc(C)c(C(C)NC(=O)NCCNc2cccc(F)c2C#N)s1 (stereo not drawn) | -1.37
Cc1ccccc1OCCN(C)Cc1noc(CC(C)C)n1 | -6.99
CN(C)Cc1ccc(N2CCN(CCOCC(F)(F)F)CC2)nc1 | 1.25
CCN(C(C)=O)C(c1ccc(Cl)cc1)c1ccccn1 (stereo not drawn) | -4.29
CN(Cc1ccncc1)c1cncc(Br)c1 | 2.71
Cc1cc(C(=O)NCC(=O)N2CCOCC2)nn1C(C)(C)C | -3.44
CC(Sc1nnc(C2CC2)n1CC(N)=O)c1ccc(Cl)cc1 (stereo not drawn) | 7.72
CCC(=O)NCC(=O)NCc1cc(Br)ccc1OC(F)F | 17.5
O=C(CCn1cncn1)NC1(c2cccc(Br)c2)CCC1 | -20.2
O=C(CCc1cscn1)NS(=O)(=O)c1ccc2c(c1)CCC2 | -24.5
Cc1nn(C)c(C)c1C1COCCN1C(=O)Cc1cccc(F)c1 (stereo not drawn) | -11
Cc1nc(C)n(CC2CCCN2CCCc2ccccc2)n1 (stereo not drawn) | -14.1
COCC1CN(C(=O)Cc2ccc(F)cc2)Cc2ccnn2C1 (stereo not drawn) | -73.9

Compound | cytotoxicity at 10 µM [%]
CC(=O)N1CCC(n2nccc2-c2cnc(NCCO)nc2)CC1 | -1
CCCN(Cc1ccccc1C)C(CC)CO (stereo not drawn) | -6.08
Nc1nc(N2CCCC(COc3ccc(F)cc3)C2)c2nc[nH]c2n1 (stereo not drawn) | 2.11
CCN(CC)CCn1ccnc1-c1cccc(C#N)c1 | -5
CC(=O)N1CCC(N2CCN(Cc3ccc(C)o3)C(CCO)C2)CC1 (stereo not drawn) | -3.57
Cc1ccc(-n2ncc3c2CCCC3N)cc1C (stereo not drawn) | -1.97
Cc1noc(-c2ccc(N[C@H]3CCCCNC3=O)nc2)n1 | 0.913
Cn1ncc2c(NC3CCC3)nc(-c3ccncc3)nc21 | 16.7
Cc1ccc(F)c(OC2(C(=O)O)CCN(C(=O)N3CCCC3)CC2)c1 | -3.94
Cc1nc[nH]c1CN(C)CC1CCCN(CCc2ccc(Cl)cc2)C1 (stereo not drawn) | -15.5
Cn1c(Cn2cccn2)nnc1C1CCN(Cc2cccnc2N)CC1 | -9.12
CCCc1noc(CN(C)C(=O)C2COc3ccccc3C2)n1 (stereo not drawn) | -7.01
O=C(c1cccs1)N1CCC(Cn2nc(-c3ccco3)ccc2=O)CC1 | -2.21
NC(=O)C1CCN(C(=O)CCCc2nnc(-c3ccccc3)o2)CC1 | -13.2
O=C(CCCc1nc(-c2ccccc2)no1)N1CCN(CCO)CC1 | -3.54
Cc1ncsc1C(=O)NC1CCN(CCCC#N)CC1 | -14.7
COCc1ccc(CNCc2c(C)nn(C)c2N(C)C)cc1 | -16
CC(NC(=O)CCOc1cccc(F)c1)c1nnc2n1CCC2 (stereo not drawn) | -14.1
Cc1n[nH]c(C2CN(Cc3nnc(C4CC4)n3C)CCO2)n1 (stereo not drawn) | -16
Cc1nn(C)c(C)c1C1CCCN1C(=O)CCNc1ncccn1 (stereo not drawn) | -7.37
COc1ccc(C(N)c2cccc(S(C)(=O)=O)c2)cc1 (stereo not drawn) | 4.69

Compound | cytotoxicity at 10 µM [%]
Cc1nc(CNC(C)c2ccc(OCC(=O)NC3CC3)cc2)cs1 (stereo not drawn) | -2.82
Cc1nn(C)c(C)c1CNCc1ccnc(N2CCOCC2)c1 | 0.626
Cc1nc2sccn2c1CN(CCCN(C)C)Cc1ccco1 | -0.215
Cc1cnc(N2CC[C@@H](N3CCOCC3)[C@@H]2Cc2ccncc2)nc1 | 4.47
Cn1cc(C2CC(=O)NC23CCN(C(=O)c2cccnc2)CC3)cn1 (stereo not drawn) | -79.7
Cc1ccc(CNC(c2ccccc2)c2nccn2C)cc1 (stereo not drawn) | -6.3
CCCS(=O)(=O)N1CCO[C@H]2[C@H](OCc3ccccn3)CC[C@@H]21 | -9
CN1CCC(c2nc3ccc(-c4cccc(F)c4)cn3n2)CC1 | 10.4
CCOCC1CN(C(=O)Cc2ccsc2)Cc2ccnn2C1 (stereo not drawn) | -71.4
O=C(CC1CC1)N[C@@H]1CN(Cc2ccncc2)C[C@@H]2CCCO[C@@H]21 | -7.96
CNC(=O)[C@H]1C[C@@H]2CN(Cc3cccnc3OC)C[C@@H]2N1C(C)C | 11.5
O=C(CC1CC1)NCc1cn2c(n1)CN(Cc1cccnc1)CC2 | -78
Cn1nccc1-c1ccc2nc(C3CCN(CCO)CC3)nn2c1 | -14.1
Cc1cccc(CN2C(=O)CC[C@@H]3[C@H]2CCN3Cc2ccc(C)s2)n1 | 5.45
CN(C)CCN1CCO[C@H]2CN(C(=O)N(C)C)C[C@H]21 | 0.657
CS(=O)(=O)N1CCC2(CN(C(=O)c3cccnc3)C2)C1 | -13
c1ccc(CN2C[C@H]3CCC[C@@]3(COCC3CCOCC3)C2)nc1 | 1.49
Cn1cc(CN2CCc3onc(C(=O)N4CCCC4)c3C2)cn1 | -12.2
O=c1c2c[nH]c(N3CCOCC3)nc-2cn1Cc1cccc(F)c1 | -2.72
COCC1N(C(=O)N2CCOCC2)C2CCC1(O)CC2 (stereo not drawn) | -0.791
